Test results: ChEMBL document CHEMBL4616673 (J Med Chem, 2020)
Several values for one entry are separate records, joined by “and”; a condition that tells them apart may be missing. Equal values may be shown once.

Key:
Raji [1] = assay: Induction of apoptosis in human Raji cells assessed as necrotic cells at 0.125 uM measured after 48 hrs by Annexin V-FITC staining based flow cytometry (reference value: 0.21 %); type: functional
[2] = Acute toxicity in BALB/c mouse assessed as effect on blood CK level at 400 mg/kg, po measured on day 14; type: organism-based; details: in vivo
Summary of the method: (§1)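 BALB/c mice, female and male, 6-8 weeks old, given oral doses within 24 h, up to 400 mg/kg (free compound) or 800 mg/kg (nanocrystal formulation). Watched for body weight loss, diarrhea, anorexia, skin ulcer and toxic death. Serum biochemistry panel was run at the end of treatment.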

[3] = Acute toxicity in BALB/c mouse assessed as effect on blood TG level at 400 mg/kg, po measured on day 14; type: organism-based; details: in vivo; summary of the method: as §1
[4] = Half life in Sprague-Dawley rat at 25 mg/kg, po administered via gavage by LC-MS analysis; type: ADME, organism-based; details: in vivo
Summary of the method: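 Male Sprague-Dawley rats, fasted overnight, with jugular vein catheters for serial blood sampling. Single dose given by oral gavage (25 mg/kg) or tail-vein injection (5 mg/kg). Blood drawn at set times and centrifuged at once for plasma. Plasma drug levels measured by LC-MS. Parameters reported as means, n = 6.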

Raji [5] = assay: Induction of apoptosis in human Raji cells assessed as early apoptotic cells at 0.063 uM measured after 48 hrs by Annexin V-FITC staining based flow cytometry (reference value: 1 %); type: functional
[6] = Acute toxicity in BALB/c mouse assessed as effect on blood ALT level at 400 mg/kg, po measured on day 14; type: organism-based; details: in vivo; summary of the method: as §1
A-375 = assay: Antiproliferative activity against human A375 cells assessed as reduction in cell viability measured after 48 hrs by MTT assay; type: functional, cell-based; details: Homo sapiens, A-375, 48 h
[7] = Acute toxicity in BALB/c mouse assessed as effect on heart at 800 mg/kg, po measured on day 14 by H and E staining based light microscopic analysis; type: organism-based; details: in vivo
Summary of the method: (§2)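 Female and male BALB/c mice, 6-8 weeks old, dosed orally within 24 h at up to 400 mg/kg (free compound) or 800 mg/kg (nanocrystal). At the end of treatment, heart, liver, spleen, lung and kidney were sectioned, stained with H&E and imaged by light microscopy.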

Raji [8] = assay: Induction of apoptosis in human Raji cells assessed as necrotic cells at 0.063 uM measured after 48 hrs by Annexin V-FITC staining based flow cytometry (reference value: 0.21 %); type: functional
[9] = Toxicity in NOD-SCID nude mouse xenografted with human Raji cells assessed as effect on body weight at 40 to 80 mg/kg/day, po administered 6 days a week for 3 weeks and measured every 3 days during compound dosing; type: organism-based; details: in vivo
Summary of the method: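 Mice, 6-7 weeks old, injected s.c. with 1×10^7 Raji cells in serum-free medium plus basement membrane matrix. At 100–200 mm3 tumours, randomised (n=6). Oral dosing 6 days/week for 3 weeks: 30 mg/kg/d free compound suspended in 5% NMP/95% PEG400, or 40 or 80 mg/kg/d nanocrystal. Body weight and tumour volume measured every 3 days.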

[10] = Acute toxicity in BALB/c mouse assessed as effect on blood HDL level at 400 mg/kg, po measured on day 14; type: organism-based; details: in vivo; summary of the method: as §1
[11] = Acute toxicity in BALB/c mouse assessed as effect on blood BUN level at 400 mg/kg, po measured on day 14; type: organism-based; details: in vivo; summary of the method: as §1
Raji [12] = assay: Induction of apoptosis in human Raji cells assessed as late apoptotic cells at 0.031 uM measured after 48 hrs by Annexin V-FITC staining based flow cytometry (reference value: 0.7 %); type: functional
[13] = Tmax in Sprague-Dawley rat at 25 mg/kg, po administered via gavage by LC-MS analysis; type: ADME, organism-based; details: in vivo
Summary of the method: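 Male Sprague-Dawley rats, fasted overnight, jugular vein catheter for serial blood sampling. Single dose of 25 mg/kg by oral gavage or 5 mg/kg by tail-vein injection. Blood drawn at set times and spun at once for plasma, plasma drug by LC-MS. Parameters given as mean, n = 6.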

[14] = Acute toxicity in BALB/c mouse assessed as effect on blood LDH level at 400 mg/kg, po measured on day 14; type: organism-based; details: in vivo; summary of the method: as §1
[15] = Acute toxicity in BALB/c mouse assessed as effect on blood ALP level at 400 mg/kg, po measured on day 14; type: organism-based; details: in vivo; summary of the method: as §1
Raji [16] = assay: Induction of ROS generation in human Raji cells assessed as increase in ROS level measured after 24 hrs by DHE dye based fluorescence microplate reader assay; type: functional, cell-based
Summary of the method: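 Raji cells treated 24 h, harvested, stained with 10 μM DHE in pre-warmed PBS for 15 min in the dark. Fluorescence read on a plate reader at ex 510/em 600 nm. Mean ± SD.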

[17] = Acute toxicity in BALB/c mouse assessed as effect on blood LDLC level at 800 mg/kg, po measured on day 14; type: organism-based; details: in vivo; summary of the method: as §1
[18] = Acute toxicity in BALB/c mouse assessed as effect on blood UA level at 400 mg/kg, po measured on day 14; type: organism-based; details: in vivo; summary of the method: as §1
[19] = Acute toxicity in BALB/c mouse assessed as effect on spleen at 800 mg/kg, po measured on day 14 by H and E staining based light microscopic analysis; type: organism-based; details: in vivo; summary of the method: as §2
[20] = Acute toxicity in BALB/c mouse assessed as effect on liver at 400 mg/kg, po measured on day 14 by H and E staining based light microscopic analysis; type: organism-based; details: in vivo; summary of the method: as §2
[21] = Acute toxicity in BALB/c mouse assessed as effect on blood BILT level at 400 mg/kg, po measured on day 14; type: organism-based; details: in vivo; summary of the method: as §1
[22] = Acute toxicity in BALB/c mouse assessed as effect on blood CK level at 800 mg/kg, po measured on day 14; type: organism-based; details: in vivo; summary of the method: as §1
HCT-116 = assay: Antiproliferative activity against human HCT116 cells assessed as reduction in cell viability measured after 48 hrs by MTT assay; type: functional, cell-based; details: Homo sapiens, HCT-116, 48 h
Raji [23] = assay: Induction of apoptosis in human Raji cells assessed as late apoptotic cells at 0.125 uM measured after 48 hrs by Annexin V-FITC staining based flow cytometry (reference value: 0.7 %); type: functional
Raji [24] = assay: Induction of apoptosis in human Raji cells assessed as live cells at 0.031 uM measured after 48 hrs by Annexin V-FITC staining based flow cytometry (reference value: 98.09 %); type: functional
[25] = Stability of the compound in pH 1 to 7.4 buffer assessed as decrease in compound concentration at 0.01 mg/ml measured up to 24 hrs by LC-MS analysis; type: physicochemical; details: read-out: Drug degradation
Summary of the method: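 Compound at 0.01 mg/mL final in buffer containing 10% acetonitrile at pH 1.0, 4.5, 6.6, 7.4 or 9.0. Held at 37 °C, sampled at 0, 2, 4, 6, 8, 10, 12 and 24 h. Remaining compound by LC-MS.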

Raji [26] = assay: Induction of apoptosis in human Raji cells assessed as live cells at 0.063 uM measured after 48 hrs by Annexin V-FITC staining based flow cytometry (reference value: 98.09 %); type: functional

With `O=C1c2ccccc2C(=O)c2c1nnn2-c1cc(F)c(-c2ccccc2F)c(F)c1` the Activity (Raji [1]) was 0.39%, the Activity [2] was “Non-Toxic” and the Activity [3] was “Non-Toxic”. The half-life ([4]; Sprague-Dawley) was 8.83 h, the t1/2 [4] was 12.47 h and the Activity (Raji [5]) was 3.08%. The Activity [6] was “Non-Toxic”, the IC50 (A-375) was 0.02 µM and the Activity [7] was “Non-Toxic”. For the same molecule, the Activity (Raji [8]) was 0.34%, the Activity [9] was “Non-Toxic” and the Activity [10] was “Non-Toxic”. The Activity [11] was “Non-Toxic”, the Activity (Raji [12]) was 3.4% and the Tmax [13] was 10 h and 27 h. For the same molecule, the Activity [14] was “Non-Toxic”, the Activity [15] was “Non-Toxic” and the Activity (Raji [16]) was “Dose-dependent effect”. For the same molecule, the Activity [17] was “Non-Toxic”, the Activity [18] was “Non-Toxic” and the Activity [19] was “Non-Toxic”. For the same molecule, the Activity [20] was “Non-Toxic”, the Activity [21] was “Non-Toxic” and the Activity [22] was “Non-Toxic”. For the same molecule, the IC50 (HCT-116) was 0.29 µM, the Activity (Raji [23]) was 6.04% and the Activity (Raji [24]) was 93.14%. It also gave a degraded at 24 h, 0.01 mg/ml [25] of 1.6 to 9% and an Activity (Raji [26]) of 92.31%.
